Source: PubChem BioAssay AID617 (SRMLSC, 2007)

These molecules were tested on E. coli BW25113 ΔtolC growth inhibition, OD615 (assay: E. coli ΔtolC antibacterial growth inhibition – strain BW25113 ΔtolC::kan, dose response (AID 617);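 note: growth read after 20 h at 37 °C with compound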).
Procedure, shortened: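 Test system: E. coli BW25113 ΔtolC::kan bacteria | Amount: 1:1000 diluted subculture inoculum | Medium: LB plus kanamycin | Timing: 20 h exposure at 37 °C | Signal: Absorbance at 615 nm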
Molecule `Cc1ccc2ccc(S(=O)(=O)n3nc(C)cc3C)cc2c1` has an IC50 of 14.5 µM. With `Clc1ccc(OCCN2CCN(c3ncnc4sccc34)CC2)cc1` the IC50 was 16.1 µM. `CC1CCC2C(C1)c1sc(=O)[nH]c1SC2(C)C` (stereo not drawn) was tested, and the IC50 was 7.77 µM. Work on `Oc1c(CN2CCCCC2)cc(Br)c2cccnc12` yielded an IC50 of 4.8 µM. `C=C(C)COc1ccc(-c2[nH]ncc2Oc2cccc(OC)c2)c(O)c1` gave an IC50 of 6 µM. In the case of `Cc1n[nH]c(C)c1S(=O)(=O)N(CC(=O)Nc1ccc2c(c1)OCCO2)c1ccc(C(C)C)cc1`, the IC50 is reported as 19.3 µM. `COc1ccc(-c2cc(C(=O)N3CCc4ccccc4C3)no2)cc1OC` gave an IC50 of 16.6 µM. `CCCn1c(CNc2ccc(Br)cc2)nc2ccccc21` was tested, and the IC50 was 6.22 µM. In the case of `Cc1ccc2cc(CN(Cc3ccc(F)cc3)Cc3nnnn3C3CCCC3)c(=O)[nH]c2c1`, the IC50 is reported as 12.8 µM. Molecule `c1ccc(Cn2nnc3c(N4CCN(Cc5ccc6c(c5)OCO6)CC4)ncnc32)cc1` has an IC50 of 22.6 µM. Molecule `O=S(=O)(Nc1nc2ccccc2nc1NCc1ccco1)c1cccs1` has an IC50 of 8.75 µM. `CC(=O)c1c(O)cc(C)n(Nc2nc(C)cc(C)n2)c1=O` gave an IC50 of 13.1 µM. `CCCOC(=O)c1ccc(Oc2cn[nH]c2-c2ccc(OCC)cc2O)cc1` showed an IC50 of 13.6 µM. Work on `c1ccc(CCc2ccccc2-c2nc(-c3cccnc3)no2)cc1` yielded an IC50 of 11.9 µM. In the case of `COC(=O)c1ccccc1NC(=O)c1ccc2c(c1)OCCO2`, the IC50 is reported as 21.9 µM. With `CCOC(=O)c1cc2sccc2n1Cc1ccc(C#N)cc1` the IC50 was 11.1 µM. Work on `Oc1ccccc1-c1nc(NCC2CCCO2)c2ccccc2n1` (stereo not drawn) yielded an IC50 of 90.8 µM. `CCCn1c(CN(Cc2ccccc2)Cc2ccccc2)nc2c1c(=O)n(C)c(=O)n2C` gave an IC50 of 7.19 µM. Molecule `Cc1noc(NS(=O)(=O)c2ccc(NC(=O)COc3ccc(Cl)cc3Cl)cc2)c1C` has an IC50 of 9.41 µM. For `Cc1cc(N2CCCCCC2)nc(-c2ccccc2O)n1`, the IC50 was 13.6 µM. Work on `Clc1ccc(Nc2nc(-c3cccs3)cs2)nc1` yielded an IC50 of 80.2 µM. For `Cc1ccc(C(C(=O)NC2CCCC2)N(Cc2cccs2)C(=O)CNC(=O)c2cccs2)o1` (stereo not drawn), the IC50 was 22.3 µM. `O=C(Nc1nc(-c2ccccn2)cs1)c1ccc(Cl)s1` gave an IC50 of 0.13 µM. `COC(=O)c1[nH]c2cccc(OC)c2c1NC(=O)CN1CC2(C)CC1CC(C)(C)C2` (stereo not drawn) gave an IC50 of 38.8 µM. In the case of `c1ccc(CCN2CCN(c3ncnc4c3cnn4-c3ccccc3)CC2)cc1`, the IC50 is reported as 10.6 µM. With `Cc1ccc(CN2CCSc3ccc(C(=O)N4CCN(c5ncccn5)CC4)cc32)cc1` the IC50 was 17 µM. In the case of `COc1ccc2[nH]c3c(=O)n(CCCCC(=O)N4CCC(C(N)=O)CC4)c(=S)[nH]c3c2c1`, the IC50 is reported as 10.7 µM. Work on `COc1ccc(-c2nnc(NC(=O)c3ccc(S(=O)(=O)N4CCc5ccccc5C4)cc3)o2)cc1` yielded an IC50 of 0.22 µM. For `CCCn1c(SCC(=O)Nc2ccccc2N2CCCCC2)nc2c1c(=O)n(C)c(=O)n2C`, the IC50 was 11.7 µM. `COc1ccc(-c2nnc(SCc3cc(C)cc(C)c3)o2)cc1` gave an IC50 of 6.77 µM. Work on `COCc1nnc(NC(=O)c2ccc(S(=O)(=O)N(C)c3ccccc3)cc2)o1` yielded an IC50 of 6.56 µM. `Brc1cccc(-c2n[nH]c(-c3ccccc3)n2)c1` gave an IC50 of 23.8 µM. Molecule `COc1ccc(-c2cc3nc4c(c(N5CCC6(CC5)OCCO6)n3n2)CCCC4)cc1` has an IC50 of 28.8 µM. In the case of `CCOC(=O)C1CN(c2cc3c(cc2F)c(=O)c(C(=O)O)cn3CC)OC1C(=O)OCC` (stereo not drawn), the IC50 is reported as 0.81 µM. With `Cc1ccc(NC(=O)CN(C)S(=O)(=O)c2cccc3nsnc23)cc1Cl` the IC50 was 17.8 µM. Work on `Cc1ccc(Cn2c(SCC(C)C)nc3c2c(=O)n(C)c(=O)n3C)cc1` yielded an IC50 of 89.6 µM. For `CCNc1nc(NC(C)C)nc(N(C#N)CCOc2ccc(Cl)cc2Cl)n1`, the IC50 was 6.64 µM. For `CCCn1c(=O)c(C(=O)Nc2nnc(C)s2)c(O)c2ccccc21`, the IC50 was 12 µM. In the case of `O=C(CSc1nnnn1C1CCCCC1)Nc1nc2c(s1)CCCC2`, the IC50 is reported as 10.2 µM. For `OCCN1CCN(c2nc(-c3ccccc3)c3cc(Cl)ccc3n2)CC1`, the IC50 was 60.6 µM. Work on `CCn1c(Cn2nnc(-c3ccccc3)n2)nnc1SCc1ccc(Cl)c(Cl)c1` yielded an IC50 of 7.77 µM. `COCc1nnc(NC(=O)c2ccc(S(=O)(=O)N(C)C3CCCCC3)cc2)o1` gave an IC50 of 4.09 µM. In the case of `OC(COc1ccc2ccccc2c1Br)Cn1ccnc1` (stereo not drawn), the IC50 is reported as 7.54 µM. `CCC(c1nnnn1C1CCCCC1)N(Cc1ccco1)Cc1cc2ccc(OC)cc2[nH]c1=O` (stereo not drawn) was tested, and the IC50 was 13.3 µM. Work on `N=c1n(Cc2ccccc2)c2ccccc2n1CC(O)COc1ccccc1` (stereo not drawn) yielded an IC50 of 21.2 µM. `CCN(CC)S(=O)(=O)c1ccc2[nH]cc(C(=O)NCCC3=CCCCC3)c(=O)c2c1` gave an IC50 of 5.15 µM. Work on `CCOC(=O)c1cn(CC)c2cc(N3CCOCC3)c(F)cc2c1=O` yielded an IC50 of 0.78 µM. For `COc1ccc(Cl)cc1N1CCN(CCNC(=O)Nc2ccccc2C)CC1`, the IC50 was 43.7 µM. `Clc1ccc(OCCn2ccnc2)c2ccccc12` gave an IC50 of 5.58 µM. `N#Cc1nc(Cc2cccc3ccccc23)oc1NCc1ccc(F)cc1` showed an IC50 of 11.7 µM. For `CCCCOc1ccc(S(=O)(=O)n2c(C)nc3ccccc32)cc1`, the IC50 was 11.4 µM. Work on `CC(C)(C)c1ccc(-c2nnc(SCCC#N)n2C2CCCC2)cc1` yielded an IC50 of 15.8 µM. `O=C1CCCC2=C1C(c1cccs1)n1nc(SCc3ccccc3)nc1N2` (stereo not drawn) showed an IC50 of 15.8 µM. `Cc1csc(NC(=O)CSc2ncnc3c2cnn3-c2ccccc2Cl)n1` gave an IC50 of 16.4 µM. For `CCC(Sc1nnnn1-c1ccccc1)C(=O)Nc1nc2ccccc2s1` (stereo not drawn), the IC50 was 5.44 µM. For `CCc1cc(C(=O)COc2ccccc2F)c(O)cc1O`, the IC50 was 10.8 µM. `Cc1ccc(S(=O)(=O)Cn2nnnc2CN2CCCC3(CCCCC3)C2)cc1` gave an IC50 of 11.3 µM. `Cc1ccc(-n2c(=O)[nH]cc(C(=O)Nc3ccc4c(c3)OCCO4)c2=O)cc1C` was tested, and the IC50 was 26.9 µM. `COc1ccc(CN(C(=O)CN2C(=O)COc3ccccc32)C2CCCC2)c(OC)c1` was tested, and the IC50 was 19.1 µM. Work on `O=C(c1cccc(F)c1)N1CCN(C(=O)c2cc(-c3ccc(Cl)cc3Cl)on2)CC1` yielded an IC50 of 9.75 µM. `CCCCCC(=O)Nc1ccccc1N1CCN(c2ccccc2)CC1` gave an IC50 of 20.6 µM. In the case of `CCn1c(C(=O)OC)cc2c1ccn2-c1ccc(F)cc1`, the IC50 is reported as 17.2 µM. In the case of `Brc1cccc(C2CC(c3ccccc3)n3nnnc3N2)c1` (stereo not drawn), the IC50 is reported as 23.7 µM. With `CCOC(=O)c1cnc(-n2nc(C)cc2C)nc1N(CC)CC` the IC50 was 12.3 µM. With `Cc1noc(C)c1COC(=O)c1cc(C)n(-c2ccccc2)c1C` the IC50 was 11.5 µM. `O=S(=O)(c1ccccc1)c1nc(-c2ccco2)oc1N1CCCCCC1` was tested, and the IC50 was 11.2 µM. For `O=C(NCc1ccco1)C(c1cccs1)N(C(=O)C1COc2ccccc2O1)c1cccc(O)c1` (stereo not drawn), the IC50 was 11.8 µM. For `COc1cccc(-c2cc(C(=O)N3C(C)CCCC3C)no2)c1` (stereo not drawn), the IC50 was 32.8 µM. `CCOC(=O)Nc1ccc2c(c1)N(C(=O)N1CCN(C)CC1)c1ccccc1S2` was tested, and the IC50 was 36.9 µM. `CC1CCCN(S(=O)(=O)c2ccc(NC(=O)Cn3nnc(-c4ccccc4F)n3)cc2)C1` (stereo not drawn) showed an IC50 of 26.6 µM. `COc1ccc2nc3c(cc2c1)c(NC(=O)c1cccs1)nn3CC(C)C` showed an IC50 of 9.28 µM. Work on `O=C(c1ccc(COc2ccc3c(c2)CCC3)o1)N1CCN(c2ccccc2)CC1` yielded an IC50 of 10.7 µM. With `CSc1nc(N2CCOCC2)c2c3c(sc2n1)CCCC3` the IC50 was 11.9 µM. `Cc1c(C(=O)N2CCCCC2)oc2ccc(S(=O)(=O)N3CC(C)CC(C)C3)cc12` (stereo not drawn) was tested, and the IC50 was 9.13 µM. `N=c1n(CCN2CCOCC2)c2ccccc2n1CC(=O)c1ccc(Cl)c(Cl)c1` was tested, and the IC50 was 27.1 µM. `CCOC(=O)Cc1csc(NC(=O)c2ccc(S(=O)(=O)N3CCCCC3)cc2)n1` was tested, and the IC50 was 91.3 µM. For `O=C(Nc1ncc(Br)s1)C(Cc1ccccc1)n1cccc1` (stereo not drawn), the IC50 was 3.21 µM. Work on `COc1cc(S(=O)(=O)N2CCC(O)(c3cccc(C(F)(F)F)c3)CC2)ccc1-n1cnnn1` yielded an IC50 of 11.1 µM. Molecule `CCCOc1ccccc1NC(=O)c1c(-c2ccccc2)noc1C` has an IC50 of 15.1 µM. In the case of `COC(=O)c1ccc(/C(O)=C(\C#N)c2nc3ccccc3s2)cc1`, the IC50 is reported as 2.51 µM. In the case of `Cc1[nH]n2c(=O)cc(C(C)(C)C)nc2c1-c1ccccc1`, the IC50 is reported as 1.56 µM. In the case of `CC1(C)COCN1S(=O)(=O)c1ccc(C(=O)Nc2nnc(-c3ccc(Cl)s3)o2)cc1`, the IC50 is reported as under 0.2 µM. Work on `CCc1cc2c(N3CCN(c4ccccc4)CC3)ncnc2s1` yielded an IC50 of 13.6 µM. Work on `CC(C)c1ccc(-c2noc(C3CCCN(C(=O)c4ccc(F)cc4F)C3)n2)cc1` (stereo not drawn) yielded an IC50 of 17.9 µM. `O=C1c2ccccc2C(O)(Cc2ccccc2)N1C1CCCCC1` (stereo not drawn) showed an IC50 of 11.5 µM. `CCOc1ccc2nc(N3CCCN(C(=O)Nc4ccccc4C)CC3)c(C#N)cc2c1` gave an IC50 of 36.3 µM. In the case of `Cn1c(=O)n(Cc2ccccc2)c(=O)c2c1nc1n2CCCN1Cc1ccccc1`, the IC50 is reported as 42.8 µM. Molecule `CCSC(C)CC1C/C(=N/O)c2c(CC)noc2C1` (stereo not drawn) has an IC50 of 20.7 µM. In the case of `Cc1nc2nc(COc3ccccc3)[nH]n2c(=O)c1Cc1ccccc1`, the IC50 is reported as 1.32 µM. Work on `COCCNc1nc(-n2nc(C)cc2C)nc2sc3c(c12)CCCC3` yielded an IC50 of 6.71 µM. `N#Cc1cn(Cc2cccc(Cl)c2)c2ccccc12` showed an IC50 of 7.45 µM. `Cc1cccc(-n2ncc3c(NCc4ccc5c(c4)OCO5)ncnc32)c1` gave an IC50 of 8.94 µM. Work on `COc1ccc(NS(=O)(=O)c2ccc3oc4ccccc4c3c2)cn1` yielded an IC50 of 5.62 µM. For `C=CCn1c(SCC(=O)Nc2nc3ccccc3s2)nnc1-c1ccccc1O`, the IC50 was 8.28 µM. For `O=C1[C@H]2[C@@H](C(=O)N1c1cc(Cl)cc(Cl)c1)[C@]1(C(=O)Nc3ccccc31)N1CCC[C@@H]21`, the IC50 was 10.1 µM. In the case of `Cc1cc(NC(=O)COC(=O)C(Nc2ccc(C(F)(F)F)cc2Cl)C(C)C)no1` (stereo not drawn), the IC50 is reported as 5.37 µM. For `CCc1nnc(NC(=O)c2cccc(C(=O)Nc3nnc(CC)s3)n2)s1`, the IC50 was 2.16 µM. Work on `CCC1CCCCN1S(=O)(=O)c1ccc2c(c1)CCN2C(=O)C1CCC1` (stereo not drawn) yielded an IC50 of 14.7 µM. In the case of `CCC(C)(C)n1nnnc1C(c1cc2ccc(OC)cc2[nH]c1=O)N1CCc2ccccc2C1` (stereo not drawn), the IC50 is reported as 17.1 µM. For `COc1ccc(-c2noc(CCC(=O)N(C)c3cccc(C)c3)n2)cc1`, the IC50 was 22.7 µM. For `CC(C)(C)c1csc(NC(=O)c2ccc(Cl)s2)n1`, the IC50 was 29.6 µM. `CCCCOC(=O)Nc1cc(C(=O)OC)ccc1C(=O)OC` showed an IC50 of 26.8 µM. `Cc1ccc(C)n1-n1cnc2sc(-c3ccccc3)cc2c1=O` was tested, and the IC50 was 7.12 µM.
